Assay outcomes: PubChem, The Scripps Research Institute Molecular Screening Center
TAAR1 agonist = human TAAR1 agonists, primary screen, Fluo-8 calcium fluorescence, CHO RD-HGA16 cells; Trace amine-associated receptor 1 (Homo sapiens), Q96RJ0; vehicle wells 0%, saturating PEA agonist 100%; AID 624467, 2012; hit rate 0.99% among 360,000; activation, % at 3 µM;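 active means activation above the mean activation of all test compounds in the run plus 3 SD, cut at about 38% in these data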
Target sequence (Q96RJ0 whole entry, looked up): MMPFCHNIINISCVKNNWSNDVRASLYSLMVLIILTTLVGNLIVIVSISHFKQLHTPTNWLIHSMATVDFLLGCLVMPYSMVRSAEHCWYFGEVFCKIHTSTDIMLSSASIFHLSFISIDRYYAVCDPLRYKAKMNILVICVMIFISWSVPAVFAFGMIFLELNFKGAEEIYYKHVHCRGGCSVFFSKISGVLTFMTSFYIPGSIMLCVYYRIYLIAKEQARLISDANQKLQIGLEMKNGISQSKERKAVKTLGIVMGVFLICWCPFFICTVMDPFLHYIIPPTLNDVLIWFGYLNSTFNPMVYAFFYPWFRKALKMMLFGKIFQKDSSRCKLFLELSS
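Assay system: CHO-derived RD-HGA16 cells with stable Gα16 and human TAAR1; timing: 17-24 h seeding, 75 min 37 °C dye, 30 min RT; read-out: % activation from peak over basal fluorescence ratio, DMSO-to-PEA scaled; measured by: kinetic Fluo-8 calcium fluorescence; benchmarks: low control DMSO, high control PEA (EC100); doses: 3 µM single concentration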
OX1R antag-1 = antagonists of human orexin 1 receptor (OX1R); Orexin/Hypocretin receptor type 1 (Homo sapiens), O43613; OX1R-expressing cells, FRET antagonist read-out; inhibition, % at 6.6 µM; hit rate 1.8% among 330,000; AID 485270, 2010; in the data active means inhibition mostly above about 38%, no sharp cut-off; inactive means mostly below about 40%;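 further: 0% = agonist challenge alone and 100% = reference antagonist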
OX1R antag-2 = OX1R (HCRTR1) antagonists, primary screen, fluorescence, CHO/OX1R cells, Fluo-8 calcium, orexin A; Orexin/Hypocretin receptor type 1 (Homo sapiens), O43613; Fluo-8 calcium fluorescence; inhibition, % at 5 µM; hit rate 0.43% among 330,000;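 active means inhibition above its plate's threshold, mean inhibition of all tested compounds on the plate plus 3 SD, cut at about 37% in these data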;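 further: 0% = orexin A challenge wells and 100% = SB-334867-A antagonist wells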
GPR7 antagonist = GPR7 receptor antagonists, primary screen, cell-based, fluorescence, single concentration; Neuropeptides B/W receptor type 1 (Homo sapiens), P48145; GPR7-expressing cells, fluorescence antagonist assay; inhibition, % at 4.4 µM; hit rate 1.1% among 290,000; AID 1861, 2009; in the data active means inhibition above about 16%, passing the limit was not always enough;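 further: cells stimulated with the agonist NPW; 0% = agonist with vehicle and 100% = vehicle without agonist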
Target sequence (P48145 whole entry, looked up): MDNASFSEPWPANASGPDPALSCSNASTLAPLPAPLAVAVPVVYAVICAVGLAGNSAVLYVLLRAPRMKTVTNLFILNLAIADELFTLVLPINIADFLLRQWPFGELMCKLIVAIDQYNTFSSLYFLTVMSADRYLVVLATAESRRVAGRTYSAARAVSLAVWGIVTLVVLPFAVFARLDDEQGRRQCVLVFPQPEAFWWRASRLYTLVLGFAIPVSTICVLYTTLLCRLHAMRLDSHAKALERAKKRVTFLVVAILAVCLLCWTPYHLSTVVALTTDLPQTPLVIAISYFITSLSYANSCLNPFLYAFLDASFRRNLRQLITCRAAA
TAAR1 antag = human TAAR1 antagonists, primary screen, Fluo-8 calcium fluorescence, CHO RD-HGA16 cells. Trace amine-associated receptor 1 (Homo sapiens), Q96RJ0. antagonist. inhibition, % at 3 µM. hit rate 1.5% among 360,000. AID 624466, 2012;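 active means inhibition above a per-plate cutoff, the mean inhibition of test compounds on that plate plus 3 SD, cut at about 49% in these data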;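 further: 0% = DMSO plus EC80 beta-PEA response and 100% = DMSO alone without agonist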
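Assay system: RD-HGA16 CHO cells with stable hTAAR1 and Gα16 / Reagent: EC80 β-phenethylamine stimulus / Doses: 3 µM, single point / Timing: dye loading 75 min at 37 °C, then 30 min room temperature / Measured by: Fluo-8 intracellular calcium dye fluorescence, real-time kinetic reads / Controls: vehicle wells and EC80 agonist wells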
CHO parental Ca = ATP-evoked calcium signal inhibitors, parental CHO, primary screen, counter-screen for OX1R antagonist project, cell-based, fluorescence, Fluo-8 calcium dye; parental CHO-K1, ATP-induced calcium, Fluo-8 fluorescence; inhibition, % at 5.6 µM; hit rate 0.63% among 330,000;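 active means inhibition above that plate's mean sample inhibition plus 3 SD, cut at about 26% in these data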;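 further: 0% = ATP-challenged DMSO wells and 100% = DMSO wells without ATP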
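test system = CHO parental line | reagent = ATP stimulus | measured by = intracellular calcium via Fluo-8 no-wash fluorescent dye | control set = ATP and no-ATP DMSO wells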
TAAR1 ag conf = human TAAR1 agonists, retest of hits, confirmation, Fluo-8 calcium fluorescence, CHO RD-HGA16 cells; activation, % at 3 µM; hit rate 82% among 2,400; scaled: DMSO 0%, maximal phenethylamine 100%; shares compounds with TAAR1 agonist;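 active means activation above a cutoff set at the run's mean compound activation plus 3 SD, cut at about 39% in these data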
Ga16 nonsel ag = nonselective calcium mobilization agonists, CHO-Ga16 cells, counter-screen for hTAAR1 agonist project, cell-based, fluorescence, CHO-Ga16 parental line; shares compounds with TAAR1 agonist; Fluo-8 calcium fluorescence; normalized to maximal ATP response, DMSO zero; activation, % at 3 µM; hit rate 50% among 2,400; AID 651787, 2012;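 active means activation above the run cutoff, the mean activation over all tested wells plus 3 SD, cut at about 12% in these data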;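 further: 0% = DMSO wells and 100% = maximal ATP response on the peak over basal ratio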
TAAR1 desens = TAAR1 desensitization by agonist hits, confirmation, counter-screen for TAAR1 agonist project, cell-based, fluorescence, tachyphylaxis; shares compounds with TAAR1 agonist; CHO RD-HGA16 hTAAR1, Fluo-8 calcium, beta-PEA response inhibition; inhibition, % at 3 µM; hit rate 46% among 2,400;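 active means inhibition above the run cutoff, the mean inhibition of all test compounds plus 3 SD, cut at about 49% in these data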;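 further: beta-PEA stimulus applied at its EC80; loss of beta-PEA calcium signal after compound pretreatment read as receptor desensitization; 0% = DMSO with beta-PEA at EC80 and 100% = DMSO alone without agonist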
Ga16 antag count = inhibition of ATP-evoked calcium response in CHO-Ga16 cells, counter-screen for TAAR1 agonist project, cell-based, fluorescence | inhibition, % at 3 µM | shares compounds with TAAR1 agonist | AID 651952, 2012 | CHO-Ga16 ATP-induced calcium, Fluo-8 fluorescence | hit rate 39% among 2,400;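 active means inhibition above the plate's mean compound inhibition plus 3 SD, computed per plate, cut at about 22% in these data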;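 further: 0% = EC80 ATP with DMSO and 100% = DMSO wells without ATP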
* hit, by the source's call; . = not tested or not shown. Hits are enriched below; roughly 4.6% of the tested compounds scored in any of these assays.

SMILES | TAAR1 agonist | OX1R antag-1 | OX1R antag-2 | GPR7 antagonist | TAAR1 antag | CHO parental Ca | TAAR1 ag conf | Ga16 nonsel ag | TAAR1 desens | Ga16 antag count
Cc1ccc(NC(=O)C2CCN(S(=O)(=O)c3cccs3)CC2)cc1 | 1 | -3 | -21 | 0 | 19 | -4 | . | . | . | .
CCOc1ccc(C=NCC(O)c2ccccc2)cc1 (stereo not given) | 94* | 5 | -4 | 0 | 76* | -8 | 106* | 1 | 88* | -1
O=Cc1c(Cl)nc2ccccn12 | 8 | 14 | -12 | -7 | -4 | -4 | . | . | . | .
COc1ccc(S(=O)(=O)N(C)CC(=O)NCCc2ccccc2)cc1OC | 6 | 0 | -1 | -11 | 3 | -8 | . | . | . | .
Cc1ccc(OCc2cc(C(=O)N(C)Cc3cnn(-c4ccccc4C)c3)no2)cn1 | 6 | 17 | -1 | -10 | 14 | 20 | . | . | . | .
O=C1c2ccccc2C(=O)N1c1nccs1 | 3 | . | . | . | -16 | . | . | . | . | .
C=CCNC(=O)c1c(C(F)(F)F)nn(C)c1Cl | 5 | 11 | 3 | -11 | 0 | -10 | . | . | . | .
COc1cccc(CN2CCN(C(=O)c3cc(-c4ccccn4)nc4ccc(Cl)cc34)CC2)c1 | 6 | 18 | -22 | -14 | 31 | -12 | . | . | . | .
CCCC(=O)Nc1ccc(Cl)c(NC(=S)NC(=O)C(C)C)c1 | 4 | 12 | -4 | 2 | -6 | 9 | . | . | . | .
COc1cc(OC)c(NC(=O)Cn2cnc3sc(C)c(S(=O)(=O)N4CCOCC4)c3c2=O)cc1Cl | -2 | 9 | -45 | -6 | 1 | -10 | . | . | . | .
COc1ccc2nc(-c3ccc(CN4CCC5(CC4)CNc4ccccc45)cc3)c(-c3ccccc3)nc2c1 | 0 | . | . | . | 0 | . | . | . | . | .
Cc1ccc2oc(=O)c3cc(C(=O)N4CCN(C(=O)c5ccco5)CC4)sc3c2c1 | . | 4 | -10 | -12 | . | -9 | . | . | . | .
O=C(NNC(=S)NC(=O)c1ccc(Br)cc1)c1ccc([N+](=O)[O-])cc1 | 124* | 21 | -3 | -3 | 95* | 11 | 142* | 110* | 96* | 65*
C(=NNc1nnn(Cc2ccccc2)n1)c1ccccc1 | 54* | . | . | . | 22 | . | 8 | 2 | 4 | 6
COc1ccc2c(c1)C(SCC(=O)NCCc1ccccc1)CC(C)(C)O2 (stereo not given) | 68* | 16 | -32 | 4 | 61* | -14 | 73* | 1 | 76* | 16
CC1Cc2ccccc2N1C(=O)CN1C(=O)NC(C)(c2ccc3c(c2)OCCO3)C1=O (stereo not given) | 53* | 10 | -17 | 13 | -5 | -14 | 43* | 9 | 4 | 9
Clc1ccc(-c2nc3ccncc3[nH]2)cc1 | 49* | 0 | -19 | 6 | 19 | -1 | 72* | -1 | 40 | 8
CC1CC(C)CN(C(=O)C(NS(=O)(=O)c2ccc(Br)s2)c2ccccc2)C1 (stereo not given) | 0 | 17 | -50 | -5 | 20 | -36 | . | . | . | .
CCN(C(=O)COC(=O)c1cc2c(s1)CCC(C)C2)c1c(N)n(Cc2ccccc2)c(=O)[nH]c1=O (stereo not given) | 1 | . | . | . | -1 | . | . | . | . | .
COc1cc(NC(=O)c2nccn2C)cc(C(=O)Nc2cccc(C(F)(F)F)c2)c1 | 2 | 19 | 6 | . | -5 | -1 | . | . | . | .
O=S(=O)(NCCc1ccccc1)c1cccc2cccnc12 | 63* | 18 | -21 | 2 | -9 | -12 | 78* | 11 | 41 | 6
CCc1ccc(OCC(=O)NC(=S)Nc2ccc(S(=O)(=O)NC3CCCCC3)cc2)cc1 | 5 | 22 | 9 | 1 | 34 | -11 | . | . | . | .
O=c1[nH]c(CSc2ncn[nH]2)nc2ccccc12 | 42* | 3 | 2 | -10 | -23 | -3 | 37 | 2 | 16 | 6
CC1CCCCC1NC(=O)CSc1nnc(-c2ccco2)n1N (stereo not given) | 73* | . | . | . | 24 | . | 15 | 3 | -5 | 3
CCCCN(C)C(=O)c1ccc(Nc2nc(C(N)Cc3ccccc3)cs2)nc1 (stereo not given) | 49* | . | . | . | 24 | . | 73* | 16* | 54* | 32*
SMILES | TAAR1 agonist | OX1R antag-1 | OX1R antag-2 | GPR7 antagonist | TAAR1 antag | CHO parental Ca | TAAR1 ag conf | Ga16 nonsel ag | TAAR1 desens | Ga16 antag count
CC(CNC(=O)C1CCCCC1C(=O)O)c1ccccc1 (stereo not given) | . | 5 | -3 | -7 | . | -5 | . | 1 | . | 11
CCc1sc(C(=O)Nc2cccnc2)cc1Br | 65* | 37 | -11 | -12 | 22 | -19 | 48* | 33* | 16 | 11
CCCc1cc(=O)oc2c3c(c(Cl)cc12)OCN(CCCO)C3 | . | 11 | -1 | -7 | . | -11 | . | . | . | .
CNC(=O)C[C@H]1C(=O)N(c2ccc(Br)cc2)C[C@@H]1CSC | 4 | . | . | . | 4 | . | . | . | . | .
CC(C)(C)c1ccc(OCCCNCc2ccccc2)cc1 | 74* | 6 | -16 | 3 | -5 | -3 | 69* | 33* | 35 | 21
COc1ccc(NC(=O)c2cc(Br)c(Br)s2)cn1 | 71* | 12 | -30 | -3 | 29 | -22 | 49* | 42* | 36 | 11
O=C(COC(=O)CN1C(=O)c2ccccc2C1=O)Nc1ccccc1 | 48* | 4 | -2 | . | -26 | -4 | 57* | 0 | 8 | 4
